A selection: hits, their analogues and other compounds. The true share with any hit is near 0.72%.
bIAP inhibitor: intestinal alkaline phosphatase (bovine) inhibition. AID 1019. purified bovine IAP, CDP-star luminescence, 30 min. 190,000 tested, under 10 active. inhibition, % at 20 µM;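 active = over 50% inhibition of intestinal alkaline phosphatase at 20 µM in the single-dose screen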
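System: Purified bovine intestinal alkaline phosphatase (IAP) enzyme | Input: IAP diluted 1/65,000,000 in the well | Also added: CDP-star chemiluminescent phosphatase substrate, 30 µM final | Dosing: 20 µM single dose | Times: Enzyme reaction for 30 min at room temperature | Detection: Luminescence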
hIAP block: human IAP inhibition. purified IAP, CDP-Star luminescence, 30 min. 330,000 compounds, 0.12% hits. AID 2544. P09923. inhibition, % at 10 µM;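 active = inhibition reaching a set limit with compound at 10 µM in the primary screen, cut at about 35% in these data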;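 note: plate controls were DMSO wells with enzyme for no effect and no-enzyme buffer wells for full effect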
Target sequence (P09923 whole entry, looked up): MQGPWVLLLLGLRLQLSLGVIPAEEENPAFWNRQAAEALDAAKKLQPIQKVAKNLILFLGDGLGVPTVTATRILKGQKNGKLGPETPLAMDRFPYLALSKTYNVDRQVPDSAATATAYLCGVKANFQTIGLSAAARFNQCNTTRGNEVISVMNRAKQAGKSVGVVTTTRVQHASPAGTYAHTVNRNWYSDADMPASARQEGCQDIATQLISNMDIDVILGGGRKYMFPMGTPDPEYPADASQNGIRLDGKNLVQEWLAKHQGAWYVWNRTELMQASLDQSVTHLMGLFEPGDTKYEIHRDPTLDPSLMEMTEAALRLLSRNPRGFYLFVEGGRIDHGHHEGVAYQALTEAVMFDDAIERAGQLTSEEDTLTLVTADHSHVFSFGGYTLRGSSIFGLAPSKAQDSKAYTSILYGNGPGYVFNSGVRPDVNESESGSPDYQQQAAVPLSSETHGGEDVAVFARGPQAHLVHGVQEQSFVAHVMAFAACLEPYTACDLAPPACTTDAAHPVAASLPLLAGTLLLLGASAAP
mIAP act: increases mouse intestinal alkaline phosphatase activity; muIAP, CDP-Star luminescence, 30 min; active compounds read high; 1 = vehicle-only enzyme signal, 0 = enzyme-free wells; activation factor at 10 µM; 330,000 compounds, 0.24% hits; AID 2805;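 active = activation factor of at least 2 at 20 µM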
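System: mouse IAP enzyme. Reagent: CDP-Star chemiluminescent phosphatase substrate. Benchmarks: DMSO wells, no-enzyme wells. Times: 30 min enzyme-substrate-compound incubation at room temperature. Detection: luminescence from enzymatic CDP-Star hydrolysis. Doses: test compounds delivered from DMSO solution.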
mIAP inh: mouse IAP inhibition. purified mouse IAP, CDP-Star luminescence, 30 min. inhibition, % at 10 µM. 330,000 compounds, 0.2% hits. AID 2806;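 active = inhibition of at least 40% at 10 µM in the primary screen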;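 note: plate controls were DMSO with enzyme for no effect and no enzyme wells for full effect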
bIAP act: increases bovine intestinal alkaline phosphatase activity. purified bovine IAP, CDP-star luminescence, 30 min; active compounds read high; fold of DMSO-control signal, blank-subtracted. activation factor at 20 µM. 200,000 compounds, 0.17% hits;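 active = activation factor of 2 or more at 20 µM, a signal rise over negative controls twice the positive control's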
hIAP act: human IAP activation | purified human IAP, CDP-Star luminescence, 30 min; active compounds read high; 1 = vehicle-only enzyme, 0 = enzyme-free background | activation factor at 10 µM | 330,000 compounds, 0.16% hits;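 active = activation factor of the enzyme at least 2-fold when tested at 20 µM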
hIAP act conf: human IAP activation confirmation | shares compounds with hIAP act | purified IAP, CDP-Star luminescence, 30 min; active compounds read low | activation (%Activity, negative = activation), % at 8.3 µM | 880 compounds, 10% hits;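 active = at least twofold enzyme activation in any of six single-dose repeats, which the averaged readout prints as negative percent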
Numbers without * were called inactive; / = no result given.

SMILES	bIAP inhibitor	hIAP block	mIAP act	mIAP inh	bIAP act	hIAP act	hIAP act conf
O=C(N/N=C/c1c(O)ccc2ccccc12)c1[nH]ncc1Br	11	-120	0.77	23	0.9	2.2*	43
CC(C)C(=O)N(Cc1ccc(F)cc1)Cc1nc2ccccc2c(=O)[nH]1	15	-5	1	0	0.9	1	/
Cc1sc2ncn(CC(=O)N(C)C3CCCCC3)c(=O)c2c1C	/	-5	0.83	17	/	1.1	/
O=C(NC(=S)NNC(=O)c1ccccc1O)c1ccccc1	/	-114	0.71	28	/	2.1*	2
CC(=O)NC(=S)Nc1ccccc1C(=O)Nc1ccccc1	-40	-150	0.79	21	1.4	2.5*	-31
C[C@@H]1O[C@@H](O[C@@H]2C(=O)c3c(O)cc(O)cc3O[C@H]2c2ccc(O)c(O)c2)[C@H](O)[C@H](O)[C@H]1O	/	35*	0.86	14	/	0.65	-43
CN(C(=O)CSc1ncccc1C(=O)O)c1ccccc1	11	36*	1	-1	0.9	0.64	4
CC(C)Oc1ccc(C(=O)Nc2ncn[nH]2)cc1	/	-101	1.1	-8	/	2*	-65*
C=CCn1c(CNS(=O)(=O)c2ccc(Cl)cc2)n[nH]c1=S	/	42*	0.83	16	/	0.58	-26
CCCOC(=O)c1ccc(Oc2cn[nH]c2-c2ccc(OCC(=O)NN)cc2O)cc1	/	-97	1.1	-5	/	2	/
O=C(c1ccco1)N1CCN(C(=O)C2(S(=O)(=O)c3ccc(Cl)cc3)CC2)CC1	-1	-5	1.1	-6	1	1	/
O=C(C1CCC(=O)N(C2CC2)C1)N1CCN(c2ccccc2Cl)CC1 (centres undefined)	/	-10	0.96	4	/	1.1	/
CCc1ccc2nc(Nc3nc(COC)cc(=O)[nH]3)nc(C)c2c1	-32	-110	1.1	-6	1.3	2.1*	-31
Cc1cc(C)cc(CC(Cc2nc3ccccc3[nH]2)c2nc3ccccc3[nH]2)c1 (centres undefined)	-422	-112	1.4	-38	5.2*	2.1*	-323*
O=C(NCc1ccccc1)C(=O)Nc1nc(-c2ccccc2)cs1	/	-10	1	-1	/	1.1	/
CCOC(=O)CC(NCc1ccc(OC)c(OCC)c1)c1ccc(C)cc1 (centres undefined)	-9	-8	1.1	-8	1.1	1.1	/
COc1cc2c(c3oc(=O)cc(CC(=O)O)c13)CCC(C)(C)O2	/	11	1.1	-8	/	0.89	/
COc1ccc(CNS(=O)(=O)c2cccc(S(=O)(=O)N3CCOCC3)c2)cc1	10	36*	1	0	0.9	0.65	-40
Nc1c(N2CCCC2)cc(Cl)c2nonc12	26	35*	0.88	12	0.7	0.65	41
CCc1ccc(NC(=O)C2CCN(S(=O)(=O)c3c(C)[nH]c(=O)[nH]c3=O)CC2)cc1	-9	-152	1.1	-6	1.1	2.5*	4
CCN1/C(=C/c2ccc3cc(C)ccc3[n+]2CC)Sc2ccccc21	-23	37*	0.66	34	1.2	0.63	9
CC1CC(C)CN(CC(=O)N2CCOCC2)C1 (centres undefined)	0	7	0.99	1	1	0.93	/
CC(=O)Nc1nc(-c2ccc(Br)s2)cs1	38	-120	0.92	8	0.6	2.2*	6
C[C@@H]1CN([C@@H](C)CO)C(=O)Cc2cc(NC(=O)Nc3ccc(C(F)(F)F)cc3)ccc2O[C@@H]1CN(C)S(=O)(=O)c1ccc(Cl)cc1	/	-17	1.4	-41	/	1.2	/
CCOC(=O)N1CCN(C(=O)COC(=O)c2ccc(O)cc2O)CC1	7	-4	1.1	-13	0.9	1	/
SMILES	bIAP inhibitor	hIAP block	mIAP act	mIAP inh	bIAP act	hIAP act	hIAP act conf
CCCCc1cc2ccccc2c(OCCN(C)C)n1	/	5	1.1	-6	/	0.95	/
COc1cccc2c1cc1c(=O)n(CC(=O)NCCCN3CCN(C)CC3)nc(C)n12	/	43*	0.97	3	/	0.57	0
COc1ccc(C(=O)NC(=S)NNC(=O)c2ccc(NC(C)=O)cc2)cc1Br	-39	-110	0.83	17	1.4	2.1*	2
COc1ccc(C(=O)COC(=O)/C=C/c2ccc(S(=O)(=O)Nc3cccc(S(N)(=O)=O)c3)cc2)cc1	-6	-3	0.86	14	1.1	1	/
COc1ccc(CNC(=O)c2cc(-c3ccccc3O)n[nH]2)cc1	-5	6	1.5	-54	1	0.94	/
Cn1nnnc1SCc1ccc(C(=O)Nc2nccs2)cc1	12	4	1.1	-7	0.9	0.96	/
COc1ccc(NC(=O)Nc2ccc3c(c2)N(C)C(=O)CS3)cc1Cl	0	-13	1.9	-88	1	1.1	/
O=C(CCCN1C(=O)/C(=C\c2ccccc2)SC1=S)Nc1ccc(O)cc1C(=O)O	/	-4	1	0	/	1	/
CC(C)CC(=O)NC(=S)Nc1ccccc1C(=O)Nc1ccccc1	-10	-170	0.68	32	1.1	2.7*	21
Cc1cccc(NC(=O)c2cc(-c3cc(C)ccc3O)n[nH]2)c1	/	-104	1.2	-16	/	2*	7
Cc1ccc(NC(=S)N(CCCN2CCOCC2)Cc2cccnc2)cc1C	-2	-26	0.9	10	1	1.3	/
CCOC(=O)C1CCN(C(=O)C2(NC(=O)Nc3ccccc3C)CCCCC2)CC1	/	-21	1.1	-7	/	1.2	/
Cc1cccc(N2C(=O)CC(N3CCN(c4ccccc4)CC3)C2=O)c1 (centres undefined)	0	10	0.95	5	1	0.9	/
Cc1ccc(C(=O)N/C(=C\c2ccco2)C(=O)NCCCn2ccnc2)cc1C	-24	86*	1.1	-6	1.2	0.14	-63
COc1ccc(NC(=O)c2cc(-c3cc(C)c(C)cc3O)n[nH]2)c(OC)c1	/	-112	1	-4	/	2.1*	-19
COc1ccc(NC(=O)CSc2nc(N)c(C#N)cc2C#N)cc1	6	-9	0.99	1	0.9	1.1	/
COc1ccccc1NC(=S)NCc1ccc(Cl)cc1	/	15	1.1	-14	/	0.85	/
Cc1ccc(NC(=S)NCCSc2ccc(Cl)cc2)c(C)c1	-15	0	2	-99	1.1	1	/
Cc1nc2c3ccccc3nc(NNC(=O)CCC(=O)NCCN3CCN(c4ccccc4)CC3)n2n1	/	-130	0.9	10	/	2.3*	-97*
CC(=O)NC(=S)NNC(=O)C(c1ccccc1)c1ccccc1	-99	-103	1.1	-5	2*	2*	7
O=C(Nc1ccc(Cl)c(Cl)c1)Oc1ccc(NC(=O)c2ccco2)cc1	0	-100	2.2*	-120	1	2*	-70
CCOc1cccc(/C=N/NC(=O)c2cc(C3CC3)[nH]n2)c1O	/	-147	0.91	9	/	2.5*	-12
CC(=O)N1CCOc2ccc(S(=O)(=O)N3CCCC(C)C3)cc21 (centres undefined)	/	43*	1.1	-8	/	0.57	54
CC1=NN(Cc2ccccc2)C(=O)/C1=C\c1ccc(N(C)C)cc1	39	37*	0.77	23	0.6	0.63	66
